In one data set the target is integrin α4β1 (VLA-4) (Mus musculus, UniProt P09055+Q00651). The experiment in a line: Saturation binding assay in B16F10 melanoma cells. The note with it: 4 °C, 2 h, 0.1–80 nM. A digest of the protocol:
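Binding medium was HBSS with 0.1% BSA and 1 mM Mn²⁺. Nonspecific binding was measured with 12 μg unlabelled ligand. After 2 h on ice, cells were rinsed, lysed in 0.5% SDS and gamma-counted. Counts were normalised to BCA protein, n=3 per point.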

The nature of data set [1]: Biodistribution studies in B16F10 tumor-bearing mice. It is filed as in vivo, C57BL/6 mice. The note with it: C57BL/6, mouse, iv, total radioactivity; for tissue uptake at 2 h: 14 μCi (14 ng); for tissue to tissue ratio at 2 h: 14 ng. A digest of the protocol: (§1)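 Subcutaneous B16F10 tumours (1 × 10⁷ cells in PBS:Matrigel 1:1) grown 14–21 d in 7-wk-old C57BL/6 mice. Mice (n = 5/group) were given the ⁶⁴Cu-labelled conjugate i.v., 14 μCi (14 ng; 1000 μCi/μg); the blocking group's dose was premixed with 50 μg unlabelled ligand. Animals were killed at 2 h, and tissues and tumour were weighed and gamma-counted. %ID/g was decay-corrected against an injected-dose standard; mean±SD.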

The test system of data set [2] is B16F10 tumor-bearing mice. Described as above. The note with it: 2 h, co-administered with excess cold LLP2A (50 μg). Format: in vivo, C57BL/6 mice. A digest of the protocol: as §1
The subject of data set [3] is B16F10 tumor-bearing mice. The experiment in a line: Small animal PET/CT imaging of B16F10 tumor-bearing mice. It is filed as in vivo, C57BL/6 mice. The note with it: 2 h post-injection. A digest of the protocol:
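Mice bearing B16F10 tumours received the ⁶⁴Cu-labelled conjugate by tail vein, 100 μCi (667 ng); half of the doses were premixed with 100 μg unlabelled ligand. PET/CT was done at 2 and 24 h under 1–2% isoflurane, with 15 or 30 min static scans and MAP reconstruction. CT-guided ROIs gave maximum SUV (nCi/mL × weight/injected dose), and tumour:background ratios were taken from MIP images (n = 2).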

In data set [4] the test system is B16F10 tumor-bearing mice. The note with it: 2 h post-injection, 5 μCi (12.5 ng); previously published data; cited from earlier work.

Molecules are shown by their SMILES. “And” between values parts separate entries of the source, which are not always exact repeats. Identical values can stand only once.

Chain of integrin α4β1 (VLA-4) (Q00651 41-1039): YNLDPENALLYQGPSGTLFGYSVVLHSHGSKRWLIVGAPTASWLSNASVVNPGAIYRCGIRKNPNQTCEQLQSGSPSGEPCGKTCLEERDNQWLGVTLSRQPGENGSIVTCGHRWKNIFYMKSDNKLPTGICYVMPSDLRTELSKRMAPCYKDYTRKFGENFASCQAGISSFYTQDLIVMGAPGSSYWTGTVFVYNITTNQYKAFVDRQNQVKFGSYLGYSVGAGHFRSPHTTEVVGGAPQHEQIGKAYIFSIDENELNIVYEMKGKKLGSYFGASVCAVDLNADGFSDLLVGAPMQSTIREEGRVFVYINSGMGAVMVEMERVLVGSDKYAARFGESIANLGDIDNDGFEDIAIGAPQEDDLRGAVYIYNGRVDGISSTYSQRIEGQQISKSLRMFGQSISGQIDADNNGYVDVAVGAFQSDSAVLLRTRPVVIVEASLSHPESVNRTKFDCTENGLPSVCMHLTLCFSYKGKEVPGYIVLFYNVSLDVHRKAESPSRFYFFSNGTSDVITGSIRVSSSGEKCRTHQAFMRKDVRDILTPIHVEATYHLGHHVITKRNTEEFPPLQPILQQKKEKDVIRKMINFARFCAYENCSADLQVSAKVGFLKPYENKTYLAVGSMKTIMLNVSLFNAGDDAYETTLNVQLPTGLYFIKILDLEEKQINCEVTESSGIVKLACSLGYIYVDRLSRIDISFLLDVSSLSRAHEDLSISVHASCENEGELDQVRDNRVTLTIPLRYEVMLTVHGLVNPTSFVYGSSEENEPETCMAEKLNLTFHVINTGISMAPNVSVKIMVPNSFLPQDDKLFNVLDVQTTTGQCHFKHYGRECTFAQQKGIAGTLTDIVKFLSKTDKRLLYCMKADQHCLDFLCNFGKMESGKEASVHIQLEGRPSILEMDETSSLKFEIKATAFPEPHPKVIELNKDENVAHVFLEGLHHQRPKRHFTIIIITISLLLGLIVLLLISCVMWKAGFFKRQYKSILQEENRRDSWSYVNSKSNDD
Chain of integrin α4β1 (VLA-4) (P09055 21-798): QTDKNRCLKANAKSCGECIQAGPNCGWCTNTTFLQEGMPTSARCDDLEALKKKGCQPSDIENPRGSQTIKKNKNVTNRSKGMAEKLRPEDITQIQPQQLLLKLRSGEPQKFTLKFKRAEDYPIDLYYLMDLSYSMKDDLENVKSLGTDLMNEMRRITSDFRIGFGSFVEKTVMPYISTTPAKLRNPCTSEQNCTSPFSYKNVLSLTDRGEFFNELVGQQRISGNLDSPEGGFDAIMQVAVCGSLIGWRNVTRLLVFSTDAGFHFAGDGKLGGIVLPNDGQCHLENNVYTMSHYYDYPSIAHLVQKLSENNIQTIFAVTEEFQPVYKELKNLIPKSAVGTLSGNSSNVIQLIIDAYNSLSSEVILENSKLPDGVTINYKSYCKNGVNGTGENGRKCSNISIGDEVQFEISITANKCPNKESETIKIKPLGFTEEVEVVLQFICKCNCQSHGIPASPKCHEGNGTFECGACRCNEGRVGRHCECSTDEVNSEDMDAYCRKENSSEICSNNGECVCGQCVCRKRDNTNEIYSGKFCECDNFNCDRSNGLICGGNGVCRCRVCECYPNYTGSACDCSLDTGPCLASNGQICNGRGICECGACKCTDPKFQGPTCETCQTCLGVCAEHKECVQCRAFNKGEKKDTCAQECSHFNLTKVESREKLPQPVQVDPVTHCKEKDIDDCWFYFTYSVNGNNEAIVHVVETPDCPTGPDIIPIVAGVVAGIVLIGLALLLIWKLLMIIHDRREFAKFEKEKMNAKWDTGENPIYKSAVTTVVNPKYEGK

What is called tissue uptake is the share of the injected amount in each gram of the tissue. As for `Cc1ccccc1NC(=O)Nc1ccc(CC(=O)N[C@@H](CCCCNC(=O)/C=C/c2cccnc2)C(=O)N[C@@H](CCCC(=O)O)C(=O)NC2(C(=O)NCCOCCOCCNC(=O)CCC(=O)NCCOCCOCCNC(=O)CCC(=O)N[C@@H](CCCCNC(=O)CN3CCCN4CCN(CCCN(CP(=O)(O)O)CC4)CC3)C(N)=O)CCCCC2)cc1` [^64Cu-CB-TE1A1P-LLP2A, metal not drawn], the “receptor concentration (Bmax)” value on integrin α4β1 (VLA-4) was 471 fmol/mg and 471 ± 14 fmol/mg. The tissue uptake at 2 h stood at 6.2 ± 1.7 %ID/g in data set [1] (bone); 3.2 ± 0.4 %ID/g in data set [1] (kidney); 2.3 ± 0.3 %ID/g in data set [1] (liver); 32.6 ± 19 %ID/g in data set [1] (marrow); 17.9 ± 2.3 %ID/g in data set [1] (spleen); 11.4 ± 2.3 %ID/g in data set [1] (tumor). For the same compound, the tissue to tissue ratio at 2 h in data set [1] (tumor / blood) came to 19.5 ± 3; in data set [1] (tumor / muscle) it was 13 ± 1.4. Further, the “Radiotracer uptake in tumor, spleen and bone in the presence of blocking agent” value in data set [2] was “significantly reduced”. For the same compound, the “Fold higher tumor to background ratio than ^64Cu-CB-TE2A-LLP2A” value in data set [3] is “more than 2 fold”.
As for `Cc1ccccc1NC(=O)Nc1ccc(CC(=O)N[C@@H](CCCCNC(=O)/C=C/c2cccnc2)C(=O)N[C@@H](CCCC(=O)O)C(=O)NC2(C(=O)NCCOCCOCCNC(=O)CCC(=O)NCCOCCOCCNC(=O)CCC(=O)N[C@@H](CCCCNC(=O)CN3CCCN4CCN(CCCN(CC(=O)O)CC4)CC3)C(N)=O)CCCCC2)cc1` [^64Cu-CB-TE2A-LLP2A, metal not drawn, reference compound], on integrin α4β1 (VLA-4), the “receptor concentration (Bmax)” value is 304 fmol/mg and 304 ± 18 fmol/mg. In data set [4], the “Tumor to blood ratio” value is listed as 4.2 ± 1.4 and the “Tumor to muscle ratio” value was 5.5 ± 0.9.

These data come from paper PMC3563241 (Nuclear medicine and biology, 2012).
